Laboratory results taken from ChEMBL document CHEMBL4342493, “Design and Optimization of 3'-(Imidazo[1,2-a]pyrazin-3-yl)-[1,1'-biphenyl]-3-carboxamides as Selective DDR1 Inhibitors” (ACS Med Chem Lett, 2020).

Experiments:
Homo sapiens = species: Homo sapiens; assay: Selectivity index, ratio of IC50 for human recombinant His-tagged c-Kit cytoplasmic domain (544 to 976 residues) expressed in baculovirus expression system using Ser/Thr 6 peptide as substrate after 1 hr in presence of 300 uM ATP by FRET based Z'-LYTE assay to IC50 for recombinant human GST-tagged DDR1 catalytic domain (440 to 876 residues) expressed in baculovirus expression system using Fluorescein-poly GAT as substrate incubated for 1 hr in presence of ATP by LanthaScreen Eu kinase assay
Outline: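 Ratio of c-Kit IC50 to DDR1 IC50. c-Kit was measured by FRET-based Z′-Lyte assay and DDR1 by LanthaScreen Eu kinase assay. Each IC50 is the mean of three independent experiments, with variation <20%.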

[1] = target: T1, Discoidin domain-containing receptor 2 (Homo sapiens, UniProt Q16832); assay: Inhibition of recombinant human GST-tagged DDR2 cytoplasmic domain (427 to 855 residues) expressed in baculovirus expression system using Fluorescein-poly GAT as substrate incubated for 1 hr in presence of ATP by LanthaScreen Eu kinase assay
T1 sequence (Q16832 whole entry): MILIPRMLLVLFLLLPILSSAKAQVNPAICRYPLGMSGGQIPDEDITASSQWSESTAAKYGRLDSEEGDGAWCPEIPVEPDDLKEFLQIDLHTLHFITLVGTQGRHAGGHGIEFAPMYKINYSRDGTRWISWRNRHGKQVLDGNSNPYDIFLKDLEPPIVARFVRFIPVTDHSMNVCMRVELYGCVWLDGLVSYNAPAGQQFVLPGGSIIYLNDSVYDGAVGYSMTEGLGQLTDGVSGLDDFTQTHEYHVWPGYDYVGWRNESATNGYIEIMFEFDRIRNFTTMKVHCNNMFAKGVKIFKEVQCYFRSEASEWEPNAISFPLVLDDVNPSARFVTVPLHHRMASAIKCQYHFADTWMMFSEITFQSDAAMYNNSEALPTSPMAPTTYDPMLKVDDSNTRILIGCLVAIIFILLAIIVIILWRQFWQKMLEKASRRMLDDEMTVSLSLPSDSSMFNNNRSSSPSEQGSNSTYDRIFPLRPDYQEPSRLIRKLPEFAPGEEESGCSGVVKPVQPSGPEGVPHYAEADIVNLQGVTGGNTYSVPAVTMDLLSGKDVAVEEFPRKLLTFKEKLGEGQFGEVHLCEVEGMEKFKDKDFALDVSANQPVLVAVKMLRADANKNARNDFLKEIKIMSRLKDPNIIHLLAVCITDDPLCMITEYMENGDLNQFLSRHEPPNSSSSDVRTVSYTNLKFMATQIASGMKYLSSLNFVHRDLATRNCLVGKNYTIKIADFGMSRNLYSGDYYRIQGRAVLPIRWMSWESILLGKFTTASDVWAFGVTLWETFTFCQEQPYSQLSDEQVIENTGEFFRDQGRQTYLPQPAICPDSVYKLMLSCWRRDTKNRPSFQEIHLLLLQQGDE
Outline: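 LanthaScreen Eu kinase assay for DDR2; IC50 values are means of three independent experiments, variations <20%.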

[2] = target: Epithelial discoidin domain-containing receptor 1 (Homo sapiens, UniProt Q08345); assay: Inhibition of recombinant human GST-tagged DDR1 catalytic domain (440 to 876 residues) expressed in baculovirus expression system using Fluorescein-poly GAT as substrate incubated for 1 hr in presence of ATP by LanthaScreen Eu kinase assay
Chain of Epithelial discoidin domain-containing receptor 1 (Q08345 whole entry, the tested form may be a part): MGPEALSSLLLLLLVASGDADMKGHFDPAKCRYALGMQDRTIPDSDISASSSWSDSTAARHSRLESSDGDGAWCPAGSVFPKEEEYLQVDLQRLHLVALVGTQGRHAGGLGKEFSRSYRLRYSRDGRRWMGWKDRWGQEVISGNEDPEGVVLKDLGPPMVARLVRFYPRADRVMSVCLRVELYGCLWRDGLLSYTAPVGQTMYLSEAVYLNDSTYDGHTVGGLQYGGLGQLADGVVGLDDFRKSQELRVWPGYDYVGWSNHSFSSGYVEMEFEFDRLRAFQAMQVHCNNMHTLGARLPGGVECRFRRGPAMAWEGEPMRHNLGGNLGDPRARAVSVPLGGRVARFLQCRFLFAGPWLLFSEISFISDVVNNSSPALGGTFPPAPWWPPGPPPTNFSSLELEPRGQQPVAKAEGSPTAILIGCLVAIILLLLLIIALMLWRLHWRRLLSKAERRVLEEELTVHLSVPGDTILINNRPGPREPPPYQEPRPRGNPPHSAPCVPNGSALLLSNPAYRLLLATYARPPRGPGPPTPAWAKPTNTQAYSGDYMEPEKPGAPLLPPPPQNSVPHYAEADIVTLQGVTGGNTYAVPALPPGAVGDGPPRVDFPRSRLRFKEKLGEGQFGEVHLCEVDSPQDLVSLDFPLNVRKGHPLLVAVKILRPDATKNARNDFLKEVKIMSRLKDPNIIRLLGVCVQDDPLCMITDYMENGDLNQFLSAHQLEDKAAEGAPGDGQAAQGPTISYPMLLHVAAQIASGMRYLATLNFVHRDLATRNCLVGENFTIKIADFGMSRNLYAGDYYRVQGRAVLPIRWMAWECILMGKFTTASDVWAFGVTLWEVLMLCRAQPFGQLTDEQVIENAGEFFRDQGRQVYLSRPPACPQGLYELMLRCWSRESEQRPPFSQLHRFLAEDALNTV

NCI-H1299 = assay: Antiinvasive activity against human H1299 cells at 5 uM after 24 hrs by crystal violet staining based transwell assay relative to control; assay type: functional; details: NCI-H1299, 24 h
Outline: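 H1299 NSCLC cells; transwell invasion assay over 24 h with compound at 1.25, 2.5 and 5.0 μM; invasion expressed relative to blank control.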

[3] = target: Dual specificity protein kinase CLK4 (Homo sapiens, UniProt Q9HAZ1); assay: Inhibition of wild-type human partial length CLK4 (R135 to K481 residues) expressed in bacterial expression system assessed as enzyme residual activity at 200 nM after 1 hr by Kinomescan method relative to control
Chain of Dual specificity protein kinase CLK4 (Q9HAZ1 whole entry, looked up, the tested form may be a part): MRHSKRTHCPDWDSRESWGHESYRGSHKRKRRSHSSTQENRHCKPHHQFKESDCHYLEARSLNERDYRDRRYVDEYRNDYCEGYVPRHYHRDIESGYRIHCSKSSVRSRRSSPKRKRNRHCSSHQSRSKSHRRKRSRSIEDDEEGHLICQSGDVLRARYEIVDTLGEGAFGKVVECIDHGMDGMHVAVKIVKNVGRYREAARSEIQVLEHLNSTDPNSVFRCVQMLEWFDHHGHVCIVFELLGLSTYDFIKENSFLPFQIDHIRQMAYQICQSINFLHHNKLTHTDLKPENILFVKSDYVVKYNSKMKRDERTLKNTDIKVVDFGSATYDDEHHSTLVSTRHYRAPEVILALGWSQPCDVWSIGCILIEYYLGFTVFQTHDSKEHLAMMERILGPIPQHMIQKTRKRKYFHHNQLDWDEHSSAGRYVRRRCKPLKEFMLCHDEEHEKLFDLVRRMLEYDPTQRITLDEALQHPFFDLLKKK

Ratio IC50 (Homo sapiens): 420
IC50 [1]: 1740 nM
IC50 [2]: 23.8 nM
Activity [3]: 1.8%
Compound: CCc1ccc(C(=O)Nc2cc(F)cc(C(F)(F)F)c2)cc1-c1cc(C)cc(-c2cnc3cnccn23)c1
inhibition at 5 µM (NCI-H1299): 71%
